Assay results from ChEMBL document CHEMBL5154924, “Discovery of In Vivo Active Sphingosine-1-phosphate Transporter (Spns2) Inhibitors” (J Med Chem, 2022).
The source made the active and inactive calls. No cut-off for these calls is given here.

target: T1, Sphingosine-1-phosphate transporter SPNS2 (Mus musculus) (UniProt Q91VM4); test: (§1) Inhibition of mouse Spns2 transfected in human HeLa cells by measuring S1P release by LC/MS analysis; format: cell-based; settings: dose <= 5.0 µM, DDE = dose-dependent effect
T1 sequence (whole entry): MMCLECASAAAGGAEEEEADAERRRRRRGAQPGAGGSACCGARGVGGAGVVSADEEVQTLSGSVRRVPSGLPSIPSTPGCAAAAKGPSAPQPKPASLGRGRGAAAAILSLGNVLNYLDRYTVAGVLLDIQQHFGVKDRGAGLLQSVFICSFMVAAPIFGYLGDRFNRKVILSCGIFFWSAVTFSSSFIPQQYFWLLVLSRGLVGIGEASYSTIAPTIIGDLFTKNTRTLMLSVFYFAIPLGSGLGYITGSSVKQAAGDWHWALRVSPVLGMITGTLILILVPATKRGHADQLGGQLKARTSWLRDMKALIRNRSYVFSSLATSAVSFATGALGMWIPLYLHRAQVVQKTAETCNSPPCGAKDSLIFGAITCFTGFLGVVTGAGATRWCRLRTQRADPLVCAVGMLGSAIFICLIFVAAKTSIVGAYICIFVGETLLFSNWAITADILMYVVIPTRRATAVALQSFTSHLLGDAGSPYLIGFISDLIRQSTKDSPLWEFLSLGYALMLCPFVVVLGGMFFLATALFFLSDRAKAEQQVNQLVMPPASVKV
Summary of the method: (§2)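 Mouse Spns2-transfected HeLa cells (G418-selected) held 18–20 h in RPMI 1640/0.2% fatty acid-free BSA containing 1 mM 4-deoxypyridoxine, 2 mM NaF and 0.2 mM Na₃VO₄ across a compound concentration series. Released S1P quantified by LC-MS/MS with d₇-S1P internal standard; IC50 calculated from the concentration–effect curve.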

Structure (SMILES) | inhibition
CCCCCCCCCCc1ccc(-c2noc(CCCN)n2)cc1.Cl | Dde

target: T2, Sphingosine-1-phosphate transporter SPNS2 (Mus musculus, UniProt Q91VM4); test: as §1; format: cell-based; settings: not given; summary of the method: as §2
T2 sequence (Q91VM4 whole entry): T1 sequence (whole entry)

Structure (SMILES) | IC50 [µM]
CCCCCCCCCCc1ccc(-c2noc(CCCN)n2)cc1.Cl | 1.93

target: T1, Sphingosine-1-phosphate transporter SPNS2 (Mus musculus); test: Inhibition of mouse Spns2 transfected in human HeLa cells by measuring S1P release at 2 uM by LC/MS analysis relative to control; format: cell-based; settings: not given
Summary of the method: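 HeLa cells stably transfected with mouse Spns2 and selected with G418, grown to near confluence. Medium replaced with RPMI 1640/0.2% fatty acid-free BSA containing 1 mM 4-deoxypyridoxine, 2 mM NaF and 0.2 mM Na₃VO₄. Compound added to duplicate wells, incubated 18–20 h. Medium S1P measured by LC-MS/MS against d₇-S1P after TCA precipitation and methanol extraction. Inhibition expressed relative to no-inhibitor control.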

Structure (SMILES) | inhibition [%]
CCCCCCCCCCc1ccc(-c2noc(CCCN3CCOCC3)n2)cc1 | 2
CCCCCCCCCOc1ccc(-c2noc(CCCN)n2)cc1C(F)(F)F | 24
CCCCCCCCCOc1ccc(-c2noc(CCCN)n2)cc1F | 50
CCCCCCCCCCc1ccc(-c2noc([C@H]3CCNC3)n2)cc1 | 26
CCCCCCCOc1ccc2cc(-c3noc(CCCN)n3)ccc2c1 | 8
CCCCCCCCCCc1ccc(-c2noc([C@H]3CCCN3)n2)cc1 | 12
CCCCCCCCCCc1ccc(-c2noc(C3CNC3)n2)cc1 | 65
CCCCCCCCCCc1ccc(-c2noc([C@@H]3CC[C@H](N)C3)n2)cc1 | 38
CCCCCCCCCCc1ccc(-c2noc([C@@H]3CCNC3)n2)cc1 | 62
CCCCCCCCCCc1ccc(-c2ccnn2CCCN)cc1 | 45
CCCCCCCCCCc1ccc(-c2noc(C[C@H](C)N)n2)cc1 | 44
CCCCCCCCCCc1ccc(-c2noc([C@H](CCCCN)NC(C)=O)n2)cc1 | 40
CCCCCCCCCCc1ccc(-c2cnn(CCCN)c2)cc1 | 50
CCCCCCCCCCc1ccc(-c2noc([C@@H]3CCCN3)n2)cc1 | 21
CCCCCCCCCCc1ccc(-c2csc(CCCN)n2)cc1 | 45
CCCCCCCCCCc1ccc(-c2noc(CC(O)CN3CCCC3)n2)cc1 (configuration not stated) | 21
CCCCCCCCCCc1ccc(-c2noc(C[C@@H]3CCNC3)n2)cc1 | 44
CCCCCCCCCCc1ccc(-c2noc(-c3cccc(CN)c3)n2)cc1 | 2
CCCCCCCCCCc1ccc(-c2c[nH]c(CCCN)n2)cc1 | 63
CCCCCCCCCCc1ccc(-c2noc([C@H]3CCC[C@@H](N)C3)n2)cc1 | 29
CCCCCCCCCCc1ccc(-c2noc(CC(O)CN3CCOCC3)n2)cc1 (configuration not stated) | 0
CCCCCCCCCCc1ccc(-c2noc(C3CCNCC3)n2)cc1 | 66
CCCCCCCCCCc1ccc(-c2noc(CC(O)CN3CCCCC3)n2)cc1 (configuration not stated) | 2
CCCCCCCCCCc1ccc(-c2noc([C@@H]3CCC[C@@H](N)C3)n2)cc1 | 13
CCCCCCCCCCc1ccc(-c2noc(CN3CCNCC3)n2)cc1 | 19
CCCCCCCCCCc1ccc(-c2ccn(CCCN)n2)cc1 | 44
CCCCCCCCCCc1ccc(-c2cn(C)c(CCCN)n2)cc1 | 51

The next lines start with the values.

inhibition [%] | Structure (SMILES)
40 | CCCCCCCCCCc1ccc(-c2noc([C@@H](N)CCCN)n2)cc1
35 | CCCCCCCCC(=O)Nc1ccc(-c2noc(CCCN)n2)cc1
59 | CCCCCCCCCCc1ccc(-c2nnc(CCCN)o2)cc1
70 | CCCCCCCCc1ccc(-c2noc(CCCN)n2)cc1
62 | CCCCCCCCCCc1ccc(-c2noc(CN)n2)cc1
49 | CCCCCCCCCCCc1ccc(-c2noc(CCCN)n2)cc1
55 | CCCCCCCCCCc1ccc(-c2noc(CCCCN)n2)cc1
0 | CCCCCCCCCCc1ccc(-c2noc(CCCN3CCCCC3)n2)cc1
5 | CCCCCCCCCCc1ccc(-c2noc(C(Cl)CCN)n2)cc1 (configuration not stated)
40 | CCCCCCCCc1ccc(CCc2noc(CCCN)n2)cc1
0 | CCCCCCCCCCc1ccc(-c2noc(CC(CN)OC(C)=O)n2)cc1 (configuration not stated)
5 | CCCCCCCCCCc1ccc(-c2noc(CC(O)CNCC)n2)cc1 (configuration not stated)
52 | CCCCCCCc1ccc(-c2noc(CCCN)n2)cc1
61 | CCCCCCCCCCc1ccc(-c2noc(CC(O)CN(C)C)n2)cc1 (configuration not stated)
14 | CCCCCCCCCCc1ccc(-c2noc([C@@H](N)CCN)n2)cc1
26 | CCCCCCCCCCc1cccc(-c2noc(CCCN)n2)c1
61 | CCCCCCCCCc1ccc(-c2noc(CCCN)n2)cc1

inhibition [%] | Structure (SMILES)
49 | CCCCCCCCCOc1ccc(-c2noc(CCCN)n2)cc1
59 | CCCCCCCCCCc1ccc(-c2noc(CCN)n2)cc1
0 | CCCCCCCCNC(=O)c1ccc(-c2noc(CCCN)n2)cc1
63 | CCCCCCCCCCc1ccc(-c2noc(CC3CNC3)n2)cc1
55 | CCCCCCc1ccc(-c2noc(CCCN)n2)cc1
49 | CCCCCCCCCCc1ccc(-c2coc(CCCN)n2)cc1
8 | CCCCCCCCCCc1ccc(-c2noc(CCCN(C)C)n2)cc1
5 | CCCCCCCCCCc1ccc(-c2noc(CC[C@@H](N)C(=O)O)n2)cc1
45 | CCCCCCCCCCc1ccc(-c2noc(CCCNC)n2)cc1
59 | CCCCCCCCCCc1ccc(-c2noc(CC(O)CN)n2)cc1 (configuration not stated)
34 | CCCCCCCCCc1ccc(Cc2noc(CCCN)n2)cc1
43 | CCCCCCCCCCc1ccc(-c2noc([C@@H](N)CCCCN)n2)cc1
67 | CCCCCCCCCCc1ccc(-c2noc(CCCN)n2)cc1.Cl
3 | CCCCCCCCCCc1ccc(-c2noc(CCCN3CCCC3)n2)cc1
50 | CCCCCCCCCCc1ccc(-c2noc([C@H](N)CCCCN)n2)cc1
11 | CCCCCCCC(=O)NCc1ccc(-c2noc(CCCN)n2)cc1

target: Sphingosine kinase 1 (Mus musculus, UniProt Q8CI15); test: Inhibition of recombinant mouse SphK1 transfected in HEK293T cells using D-erythro-sphingosine measured after 20 mins in presence of gamma-[p32]-ATP by autoradiography and liquid scintillation counting method; format: cell-based; settings: not given
Sequence (Q8CI15 whole entry): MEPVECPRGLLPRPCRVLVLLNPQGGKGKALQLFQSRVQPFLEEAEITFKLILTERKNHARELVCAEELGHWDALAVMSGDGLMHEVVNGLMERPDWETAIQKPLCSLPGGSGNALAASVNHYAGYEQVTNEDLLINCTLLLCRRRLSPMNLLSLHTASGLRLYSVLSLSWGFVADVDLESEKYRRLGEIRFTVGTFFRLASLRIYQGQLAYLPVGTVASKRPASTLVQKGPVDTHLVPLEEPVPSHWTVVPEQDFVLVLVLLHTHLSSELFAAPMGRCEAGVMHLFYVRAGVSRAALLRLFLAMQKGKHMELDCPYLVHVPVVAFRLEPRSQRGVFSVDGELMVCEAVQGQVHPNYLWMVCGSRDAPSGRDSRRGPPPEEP

Structure (SMILES) | IC50 [µM]
CCCCCCCCCCc1ccc(-c2noc(CCCN)n2)cc1.Cl | ≥ 30

target: T3, Sphingosine kinase 2 (Mus musculus, UniProt Q9JIA7); test: Inhibition of recombinant mouse SphK2 transfected in HEK293T cells using D-erythro-sphingosine measured after 20 mins in presence of gamma-[p32]-ATP by autoradiography and liquid scintillation counting method; format: cell-based; settings: not given
T3 sequence (Q9JIA7 whole entry): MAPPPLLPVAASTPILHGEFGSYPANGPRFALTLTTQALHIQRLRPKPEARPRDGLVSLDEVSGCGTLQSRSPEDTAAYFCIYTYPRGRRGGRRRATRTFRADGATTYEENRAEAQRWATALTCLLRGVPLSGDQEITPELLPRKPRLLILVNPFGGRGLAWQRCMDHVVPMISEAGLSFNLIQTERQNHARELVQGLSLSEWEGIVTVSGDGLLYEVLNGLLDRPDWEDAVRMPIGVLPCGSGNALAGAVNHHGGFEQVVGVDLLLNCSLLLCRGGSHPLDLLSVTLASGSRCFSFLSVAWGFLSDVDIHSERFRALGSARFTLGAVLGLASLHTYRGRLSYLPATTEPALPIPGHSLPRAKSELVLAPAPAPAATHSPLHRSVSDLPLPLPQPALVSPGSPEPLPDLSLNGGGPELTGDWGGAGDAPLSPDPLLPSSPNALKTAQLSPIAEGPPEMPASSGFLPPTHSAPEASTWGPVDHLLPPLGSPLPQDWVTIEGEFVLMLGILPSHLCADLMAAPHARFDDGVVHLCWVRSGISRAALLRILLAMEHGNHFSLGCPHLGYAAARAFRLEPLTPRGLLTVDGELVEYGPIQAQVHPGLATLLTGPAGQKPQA
Summary of the method: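 Lysate of mouse SphK2 from baculovirus-infected Sf9 or transfected HEK293T cells (0.02–0.03 mg protein). Buffer: 20 mM Tris-Cl pH 7.4 with MgCl₂, phosphatase/protease inhibitors, 10% glycerol and 1 M KCl. Substrate 5 μM D-erythro-sphingosine, 10 μM γ-[³²P]ATP, compound 10–30,000 nM. Reaction run 20 min at 37 °C, then lipids extracted and separated by TLC. Product detected by autoradiography and quantified by scintillation counting; run in duplicate.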

Structure (SMILES) | IC50 [µM]
CCCCCCCCCCc1ccc(-c2noc(CCCN)n2)cc1.Cl | 30

organism: Mus musculus; test: Selectivity ratio of IC50 for mouse SphK1 to recombinant mouse Snps2; settings: not given

Structure (SMILES) | Ratio IC50
CCCCCCCCCCc1ccc(-c2noc(CCCN)n2)cc1.Cl | 15

organism: Mus musculus; test: Selectivity ratio of IC50 for mouse SphK2 to recombinant mouse Snps2; settings: not given

Structure (SMILES) | Ratio IC50
CCCCCCCCCCc1ccc(-c2noc(CCCN)n2)cc1.Cl | 15

tested on: Mus musculus; test: In vivo inactivation of Spns2 gene in C57BL/6j mouse assessed as decrease in circulating lymphocytes at 20 mg/kg, ip measured after 4 hrs by blood analyzer; format: functional, organism-based; settings: not given
Summary of the method: (§3)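 Blood drawn 4 h postdose. Lymphocytes counted from 20 μL blood on a haematology analyzer; plasma S1P quantified by LC-MS/MS. Compared with vehicle-treated controls by t-test.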

Structure (SMILES) | inhibition
CCCCCCCCCCc1ccc(-c2noc(CCCN)n2)cc1.Cl | Active

tested on: Mus musculus; test: In vivo inactivation of Spns2 gene in C57BL/6j mouse assessed as decrease in plasma S1P at 20 mg/kg, ip measured after 4 hrs by LC-MS/MS analysis; format: functional, organism-based; settings: not given; summary of the method: as §3

Structure (SMILES) | inhibition
CCCCCCCCCCc1ccc(-c2noc(CCCN)n2)cc1.Cl | Active

tested on: not listed separately; test: Half life in Sprague-Dawley rat plasma at 10 mg/kg, ip by LC-MS/MS analysis; format: ADME, organism-based; settings: not given
Summary of the method: (§4)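 Single intraperitoneal dose to 4-week-old male rats (n = 4); vehicle 36.1% PEG400/9.1% ethanol/4.6% Solutol/50% H₂O. Tail-nick whole blood (ca. 70 μL) collected at 0, 0.5, 1, 2, 4, 6 and 24 h postdose. Plasma drug levels quantified by LC-MS/MS with an internal standard.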

Structure (SMILES) | half-life [h]
CCCCCCCCCCc1ccc(-c2noc(CCCN)n2)cc1.Cl | > 8

tested on: not listed separately; test: Drug concentration in Sprague-Dawley rat plasma at 10 mg/kg, ip at 24 hrs by LC-MS/MS analysis; format: ADME, organism-based; settings: not given; summary of the method: as §4

Structure (SMILES) | concentration at 24 h [µM]
CCCCCCCCCCc1ccc(-c2noc(CCCN)n2)cc1.Cl | 2

tested on: not listed separately; test: Drug concentration in Sprague-Dawley rat plasma at 10 mg/kg, ip at 2 hrs by LC-MS/MS analysis; format: ADME, organism-based; settings: not given; summary of the method: as §4

Structure (SMILES) | concentration at 2 h [µM]
CCCCCCCCCCc1ccc(-c2noc(CCCN)n2)cc1.Cl | 5

tested on: Rattus norvegicus; test: In vivo inactivation of Spns2 gene in Sprague-Dawley rat assessed as decrease in circulating lymphocytes at 10 mg/kg, ip measured upto 24 hrs by blood analyzer; format: functional; parameters: scale not given: the % may be the effect or the level left; settings: not given
Summary of the method: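 Male rats 4 weeks old (n = 4) received a single intraperitoneal dose in PEG400/ethanol/Solutol/water vehicle. Tail-nick blood sampled at 0, 0.5, 1, 2, 4, 6 and 24 h. Lymphocytes counted from 20 μL blood on a haematology analyzer; counts compared with time 0.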

Structure (SMILES) | Activity [%]
CCCCCCCCCCc1ccc(-c2noc(CCCN)n2)cc1.Cl | 25
